Assay outcomes: PubChem BioAssay, several laboratories
This is one part of a sample in which hits are shown more often than they occur.
T cruzi repl: T. cruzi replication inhibition; T. cruzi beta-gal in NIH3T3, luminescence, 90 h; 1.4% of 300,000 active; inhibition, % (test concentration not listed);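 active = mean inhibition across valid replicates above about 55%, limit read from the data; inconclusive = mean below that limit but half or more replicates reach it; inactive = mean below it, under half of replicates reach it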;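 note: signal also drops with host cell toxicity which is not excluded here; 0% = plate median of DMSO wells and 100% = zero luminescence signal; higher percent means less beta-gal luminescence so fewer parasites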
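System – NIH/3T3 host cells with β-galactosidase reporter T. cruzi · Doses – single 50 nL compound addition per well in DMSO · Reagent – 5000 T. cruzi trypomastigotes/well · Medium – Low-serum DMEM with 2% FBS · Timing – ≥90 h infection period, 3 h prior cell attachment · Evaluation – parasite load inhibition, % · Technique – GalScreen luminescence, 60 min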
UPR XBP1 act: adaptive UPR (XBP1) activation; CHO-XBP1 luciferase reporter, IRE1-XBP1 UPR activation, luminescence; percent of tunicamycin response, DMSO as zero; activation, % at 20 µM; 0.33% of 330,000 active;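 active = versus positive control, 20 µM dose yields 30% or more activation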;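 note: 100% = tunicamycin at 10 µg/mL and 0% = DMSO only wells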
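Material: CHO-XBP1 cells stably carrying IRE1-XBP1-driven luciferase reporter / Amount: 1000 cells per well / Compound: 20 µM, 1% DMSO / Times: 6 h treatment, 37 °C / Detection: luciferase luminescence / Measure: % activation of reporter signal versus tunicamycin and DMSO controls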
L major viab: Leishmania major promastigote growth inhibition; 9% of 200,000 active; Leishmania major promastigotes, resazurin fluorescence viability; AID 1063; inhibition, % at 10 µM; in the data active = inhibition above about 50%;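 note: promastigotes grown with compound for 44 hours at 28 °C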
CHOP inhibitor: blocks CHOP induction under ER stress; CHO-K1 CHOP-promoter luciferase, tunicamycin-induced, 15-18 h; inhibition, % at 10 µM; 3.8% of 220,000 active;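 active = compounds that reduced the stress-induced luciferase reporter signal by more than about 70% of percent inhibition, limit read from the data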;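 note: 0% = tunicamycin plus vehicle and 100% = wells without tunicamycin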
UPR CHOP act: apoptotic UPR (CHOP) activation. AID 449763. 0.34% of 330,000 active. activation, % at 10 µM. CHO-CHOP luciferase reporter, luminescence; percent of tunicamycin response over DMSO baseline;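 active = at 10 µM dose, activation of 40% or more, normalized to positive control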;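 note: 100% = tunicamycin at 10 µg/mL and 0% = DMSO alone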
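Dosing – one dose, 10 µM in 0.5% DMSO · System – CHO-CHOP cells, stable luciferase reporter of PERK-eIF2a-CHOP signalling · Input – 500 cells/well · Control set – tunicamycin 10 µg/mL final as positive, DMSO-only wells as negative · Timing – 6 h compound treatment, 37 °C · Measure – % activation vs tunicamycin · Technique – luminescence read with Steady-Glo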
Dynein cargo inh: dynein cargo transport inhibition. 3617.4 mouse cells, GR-EGFP nuclear translocation imaging; test concentration mostly 20 µM; stimulated with dexamethasone, 1 µM; stronger effect = lower value. z-score, hits read low. 0.47% of 220,000 active;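 active = plate z-score of nuclear minus cytoplasmic receptor signal below a set negative limit, without overly bright fluorescence or cell loss, cut at about -3.5 in these data, passing the limit was not always enough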;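 note: z-score of nuclear minus cytoplasmic ring GR-EGFP intensity difference per well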
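Buffer or medium – tet-free medium with charcoal-stripped serum · Signal – automated 10x imaging of fixed Hoechst-stained cells · Also added – dexamethasone agonist, 1.0 µM final, for 30 min · Incubation – induction 48 h, compound 1 h, agonist 30 min · Read-out – GR-EGFP nuclear translocation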
Active calls of the source: *; ? = inconclusive; · = no result shown.

SMILES	T cruzi repl	UPR XBP1 act	L major viab	CHOP inhibitor	UPR CHOP act	Dynein cargo inh
Cn1cnnc1SCc1ccc(C(=O)N=Nc2c(O)n(Cc3ccc(Cl)cc3)c3ccccc23)cc1	?	17.3	98.6*	30.2	9.9	-0.913
COc1ccc(-c2cc(C(F)(F)F)nc(SCC(=O)NCc3cccs3)n2)cc1	46.6	0.4	-11.0	70.3*	-1.5	0.0824
COc1ccc(CN2CCN(S(=O)(=O)c3ccccc3)CC2)cc1Br	6.6	0.7	75.5*	39.4	-3.2	-0.845
CCOC(=O)c1ccc(N(C(=O)CNC(=O)c2ccco2)C(C(=O)NCC2CCCO2)c2ccc(OC)c(OC)c2)cc1 (configuration not stated)	-3.1	7.5	·	·	0.8	·
FC(F)(F)c1ccc(N2CCN(c3cc(-c4ccccc4)nc4ncnn34)CC2)nc1	5.9	-4.9	26.6	74.1*	3.3	-0.281
O=C(CC(Nc1ccc(F)cc1)C(=O)O)c1ccccc1 (configuration not stated)	-15.9	-0.4	60.7*	-15.4	1.5	-0.19
O=C(Nc1ccc(NC(=O)c2cccs2)cc1Cl)c1ccco1	10.2	0.7	13.0	-45.0	5.7	-0.286
Cc1ccc2nc(-c3ccccn3)c(Nc3ccccc3C)n2c1	61.7*	7.0	100.5*	76.7*	19.3	1.6
Cc1ccc(S(=O)(=O)N2CCOCC2)cc1C(=O)O	-4.3	-2.5	-9.5	-10.1	1.7	0.134
O=[N+]([O-])c1cc2c(cc1/C=N/Nc1nc(N3CCCC3)nc(N3CCCC3)n1)OCO2	13.9	-0.4	75.7*	51.4	-0.3	-0.659
C/C(=N\NC(=O)c1cc2c(s1)CCC(C)C2)c1ccncc1 (configuration not stated)	7.6	4.9	96.6*	10.3	1.5	-0.583
ClC(Cl)c1nnc(-c2ccccc2)c(-c2c[nH]c3ccccc23)n1	-34.0	-0.8	2.9	80.2*	0.6	1.9
CCN(CC)S(=O)(=O)c1ccc(C2=NOC3(C2)N(C)c2ccccc2C3(C)C)cc1 (configuration not stated)	28.2	-0.1	83.5*	22.6	0.1	-0.975
CCOC(=O)c1sc(NC(=O)CSc2ccccn2)c(C#N)c1C	-8.7	5.9	1.9	78.6*	1.7	0.781
CN(C(=O)COC(=O)c1ccc(S(=O)(=O)N2CCOCC2)cc1)c1ccccc1	·	-0.9	·	·	-0.7	·
O=C1CC(=O)N(CCc2ccccc2)C(=O)N1CCc1ccccc1	-8.0	-1.8	-4.5	20.6	-2.5	0.13
COc1ccc([N+](=O)[O-])cc1NC(=O)Cc1ccc(C)cc1	-1.3	-4.0	57.8*	8.3	1.6	0.705
Fc1cccc(Nc2nc3ccccc3n3nnnc23)c1	-7.0	14.8	-5.9	87.4*	8.0	-0.409
Cc1cc(OCCCn2cnc3ccccc3c2=O)ccc1[N+](=O)[O-]	3.9	0.2	58.8*	5.3	-2.1	-0.468
O=C(N=Nc1c(O)[nH]c2ccccc12)c1ccccc1NS(=O)(=O)c1cccs1	9.3	-3.1	67.8*	7.5	0.7	0.311
Cc1ccc(/C=N/Nc2cccc(C(=O)O)c2)s1	-13.0	-10.1	48.5	79.7*	-7.4	1.54
Cc1nn(Cc2ccccc2)c(Cl)c1/C=N/NC(=O)CNc1cccc(C(F)(F)F)c1	23.0	1.9	43.6	94.3*	-1.9	-0.02
COc1ccc(OC)c(-c2nc(CN3CCCCC3c3cccnc3)c(C)o2)c1 (configuration not stated)	59.4*	-3.9	7.8	-0.1	-1.5	-0.653
Cc1sc(NC(=O)c2ccco2)c(C(c2cccnc2)N2CCN(C)CC2)c1C (configuration not stated)	22.3	0.4	9.1	11.6	2.7	0.198
O=S(=O)(c1ccccc1Br)N(Cc1ccccc1)CC(O)COCc1ccccc1 (configuration not stated)	·	-1.0	·	·	2.2	·
SMILES	T cruzi repl	UPR XBP1 act	L major viab	CHOP inhibitor	UPR CHOP act	Dynein cargo inh
CCOc1cc2c3c(c1)C1(C(=O)N3C(C)(C)C=C2C)C(C#N)=C(N)Oc2cc(O)ccc21 (configuration not stated)	4.1	-2.2	13.1	66.2	-0.6	-1.51
Cc1cccc(-c2csc(N)c2C(=O)OC(C)C)c1	-6.4	3.5	2.6	74.1*	0.5	-0.72
CC(C)OC(=O)c1ccc(NC(=O)c2ccco2)cc1	-1.9	2.3	55.6*	7.2	6.5	-0.652
Cc1ccc(NC(=S)Nc2cccnc2)c(S(=O)(=O)N2CCCCC2)c1	-8.8	-5.8	3.4	46.0	-0.8	-0.231
CN1CCN(CCc2nc3cc(NC(=O)COc4ccc([N+](=O)[O-])cc4)ccc3n2C)CC1	13.6	-2.2	·	·	-0.1	·
C/C(=N\Nc1nc2ccccc2[nH]1)c1cc2ccccc2o1	23.8	13.1	67.6*	-17.0	2.0	0.168
CCCCNCCOCCOc1ccc(F)cc1	0.9	-4.6	92.5*	-25.3	-2.7	0.731
Cc1nc(-c2cccnc2)sc1C(=O)Nc1ccc(Cl)cc1	12.7	-2.9	9.8	81.0*	0.0	-0.118
COc1ccc(CCn2c(C)c(C(C)=O)c(C(C)=O)c2C)cc1OC	-6.4	-5.1	-2.7	-21.3	-0.1	-0.749
FC(F)(F)c1cccc(Nc2cc(-c3ccccc3)nc3ncnn23)c1	-3.1	-1.0	·	20.7	-0.8	-0.414
Cc1ccc2c(c1)C(c1ccccc1)N(C(=O)c1cccc([N+](=O)[O-])c1)CC(=O)N2 (configuration not stated)	2.1	-4.9	·	·	0.5	·
COc1ccc(CCNC(=O)CCC(=O)n2ncc3ccc(Cl)cc32)cc1OC	-11.6	0.8	·	·	-0.4	·
Cc1ccc(NC(=O)CCN2CCN(C/C=C/c3ccccc3)CC2)cc1C	43.0	0.9	87.1*	39.3	0.7	-0.566
Cn1[nH]c(C(F)(F)F)cc1=O	-0.7	1.1	-5.2	2.1	-1.4	0.665
Cc1cc(-c2nn(-c3ccccc3F)cc2CNCCc2cnc[nH]2)c(C)s1	28.5	2.7	98.0*	-0.8	-0.7	0.0502
CC(C)[C@H](NC(=O)[C@H](CCCN=C(N)N)NC(=O)NC(Cc1ccccc1)C(=O)O)C(=O)NC(C=O)CCCN=C(N)N (some centres not stated)	-3.1	-4.6	82.4*	40.7	0.5	-0.561
